Screening data from PubChem BioAssay.
This is a sample that favours compounds with a hit; in the whole collection about 4.3% have one here.
RAM network inh = blocks the yeast RAM network | S. cerevisiae dse1pr::URA3 reporter, 5-FOA growth OD615, 2 d; analog-sensitive cbk1-as2 kinase mutant strain | inhibition, % at 50 µM | actives 1.8% (n = 190,000) | AID 868;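 active means inhibition above a set limit, 3 SD over mean compound inhibition, cut at about 8.4% in these data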;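 further: 0% = DMSO-only wells with no growth and 100% = 10 µM 1-NA-PP1 full growth; inhibition rescues growth on 5-FOA so higher OD means more RAM inhibition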
WT yeast gro inh = growth inhibition of WT yeast, mitochondrial fusion screen. actives 2.1% (n = 190,000). inhibition, % at 10 µM. AID 1362. mitochondrial fusion phenotypic screen, WT strain; in the data active means inhibition above about 58%; tested in S. cerevisiae
BB579 growth dn = chemicals that inhibit yeast BB579 growth in restrictive medium (lifespan-shortening candidates). inhibition, % at 10 µM. AID 804. actives 0.51% (n = 140,000). S. cerevisiae BB579 growth, OD615, 48 h;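 active means inhibition above a set limit, 3 SD over the mean compound inhibition, cut at about 44% in these data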
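Assay system – yeast BB579 (DeaD) · Dosing – single compound dose of 10 µM, 0.25% DMSO final · Detection – OD615 turbidity measurement · Buffer or medium – CSMM-D restrictive synthetic medium containing dextrose (glucose) · Benchmarks – positive control amphotericin B 10 µg/mL · Incubation – 48 h exposure, 30 °C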
Yeast lifespan up = extends the lifespan of yeast | S. cerevisiae growth with nicotinamide, OD615; deaD strain in restrictive glucose medium | inhibition of the nicotinamide effect, % at 10 µM | actives 0.68% (n = 130,000) | AID 775;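 active means inhibition above a set limit, placed 3 SD over the median of all compounds, cut at about 26% in these data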;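 further: 0% = nicotinamide-treated wells and 100% = cells grown without nicotinamide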
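Assay system: engineered S. cerevisiae DeaD replicative-lifespan strain, galactose-grown log-phase cells; Buffer or medium: CSMM-D glucose medium, restrictive; Probe or stimulus: nicotinamide 1.5 mM; Compound: single dose 10 µM compound, 0.25% DMSO; Schedule: 4 h preincubation then 48 h treatment at 30 °C; Technique: OD615 measurement.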
RAM 5-FOA = restores 5-FOA growth of efflux-deficient yeast | shares compounds with RAM network inh | S. cerevisiae efflux-deficient reporter strain, 5-FOA growth OD615, 2 days | max inhibition, % | 1,200 tested, under 10 active; call rule not given here;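 further: plate controls were vehicle for no effect and reference inhibitor for full effect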
The depositor's hits bear a star; . = not tested or not shown.

SMILES	RAM network inh	WT yeast gro inh	BB579 growth dn	Yeast lifespan up	RAM 5-FOA
CC(C)(C)c1ccc(-c2nnc(SCCN3C(=O)c4ccccc4C3=O)o2)cc1	2	27	-20	-2	.
CCCCOc1ccc(CNn2c(C)nc3ccccc3c2=O)cc1	15*	25	-46	-8	2
O=C(NCc1ccc2c(c1)OCO2)c1cc(-c2ccccn2)nc2ccccc12	14*	7	.	.	3
CCOc1cc(NC(=O)c2ccccn2)c(OCC)cc1NC(=O)c1ccc(C)cc1	12*	.	.	.	2
COc1ccc(/C=C2\SC(=S)N(CC(=O)OCC(=O)Nc3ccc([N+](=O)[O-])cc3OC)C2=O)cc1	18*	3	.	.	8
O=C(c1ccc(CNc2c(NC3CCCCC3)c(=O)c2=O)cc1)N1CCc2ccccc21	1	-6	-28	-7	.
CCCCCCOC(=O)c1ccc(NC(=O)c2cc(OC)c(OC)c(OC)c2Br)cc1	11*	32	-22	1	4
O=C(COC(=O)c1ccccc1Cc1ccccc1)Nc1ccc(SC(F)F)cc1	14*	70*	-31	2	4
COc1cccc(/C=C/C(=O)OCC(=O)Nc2cc(C(F)(F)F)ccc2Cl)c1	12*	3	-28	4	1
Cc1[nH]c2ccccc2c1/C=N/Nc1ccc([N+](=O)[O-])cc1S(=O)(=O)Nc1ccc(Cl)cc1	14*	50	-47	-2	4
O=c1[nH]c(CSc2nnc3ccccn23)nc2cc(C(F)(F)F)ccc12	2	-3	.	.	.
NCCCCCc1nnc(SCc2ccc(Cl)c(Cl)c2)o1	-2	18	31	-25	.
O=C(CSc1nnc(-c2ccccc2Br)o1)N1CCc2ccccc2C1	17*	7	-31	-13	2
COc1ccc(C2CC(c3ccccc3)=NN2c2ccc(/C=N/NC(=O)c3ccncc3)cc2)cc1 (centres undefined)	13*	20	-46	-12	6
O=C(COC(=O)c1cc(Cl)ccc1[N+](=O)[O-])NCc1ccc(Cl)cc1Cl	13*	61*	-66	1	1
Cc1ccccc1Oc1ccc(-c2nc(N)nc(N)n2)cc1	12*	-12	2	-31	2
Cc1cccc(C(=O)NCc2nnc3c4ccccc4c(-c4ccccc4)nn23)c1	12*	12	-27	1	4
CCCCSc1nnc([C@H](C)NC(=O)OC(C)(C)C)o1	-1	3	-26	-6	.
Cc1ccc(C(=O)c2ccccc2C(=O)OCC(=O)NCCc2ccc(Cl)cc2Cl)cc1	15*	31	-73	10	3
COc1ccc(Nc2nnc(SCC(=O)NC(=O)Nc3ccc4c(c3)OCCO4)s2)cc1	6	6	.	.	.
CCOP(=O)(OCC)c1nc(-c2cccc3ccccc23)oc1NCc1ccc(OC)cc1	13*	17	.	.	2
CCOC(=O)Cn1c(=NC(=O)C2COc3ccccc3O2)sc2cc(S(N)(=O)=O)ccc21 (centres undefined)	5	-9	-34	5	.
Cc1ccc(-c2csc(N(CC3CCCO3)C(=O)c3ccco3)n2)cc1 (centres undefined)	13*	69*	-49	-4	3
O=S(=O)(c1ccc(S(=O)(=O)N2CCOCC2)cc1)N1CCCC1	3	12	.	.	.
COc1ccccc1OCCNS(=O)(=O)c1ccc2oc3ccccc3c2c1	15*	45	-10	3	5
SMILES	RAM network inh	WT yeast gro inh	BB579 growth dn	Yeast lifespan up	RAM 5-FOA
CCc1cc(C(c2ccncc2)N2CCN(C)CC2)c(NC(=O)c2ccccc2)s1 (centres undefined)	1	-10	-1	6	.
CCN(CC)S(=O)(=O)c1cc(NC(=O)C(=O)c2c(-c3ccccc3)cc3ccccn23)ccc1C	8	12	-60	-5	.
O=S(=O)(NCCc1cn2ccccc2n1)c1ccc2c(c1)CCCC2	-1	12	-31	8	.
Cc1cccc(C)c1-n1nnnc1SCSc1nnnn1-c1c(C)cccc1C	2	-1	-32	-10	.
CC(=O)Oc1ccc(/C=N/NS(=O)(=O)c2ccccc2)cc1	2	-5	.	.	.
CCNC(=S)N/N=C(\C)c1cccc(OC)c1	2	9	.	.	.
CCCCCCN1C=C/C(=C\C=C(C#N)C#N)c2ccccc21	17*	47	-22	15	4
Nc1cnn(Cc2ccccc2F)c1	-1	31	.	.	.
CN1CCc2nc(NC(=O)c3cccc(OC(F)F)c3)sc2C1	1	10	-48	-3	.
CNC(=S)NCc1ccc2[nH]c3c(c2c1)CCCC3	2	4	.	.	.
OCC1(Cc2ccccc2)CCN(Cc2cnc(-c3cccc4ccccc34)nc2)CC1	0	19	.	.	.
Cc1sc2nc(SCC(=O)C(C)(C)C)n(Cc3ccco3)c(=O)c2c1C	3	23	-49	-13	.
Cc1[nH]c2ccccc2c1C(=O)COC(=O)CCS(=O)(=O)c1ccccc1Cl	4	8	-45	1	.
O=C(Nc1ccc2c(c1)OCO2)C1CCN(S(=O)(=O)c2ccc3c(c2)OCCO3)CC1	5	-10	-29	-10	.
CCOC(=O)N1CCN(c2cc(NCCO)c([N+](=O)[O-])c3nonc23)CC1	4	-1	.	.	.
COc1cc(/C=C/C(=O)c2ccc(C)cc2)ccc1OCC#N	13*	-2	-1	9	4
O=C(CCc1ccc(CCC(=O)c2cccs2)s1)c1cccs1	17*	-27	-30	-11	4
O=C(OCc1ccccc1)c1cccc(-c2nnc(-c3ccccc3)o2)c1	12*	15	-22	1	2
Cc1ccc(S(=O)(=O)N2c3cc(C)ccc3OCC2C(C)(C)C)cc1 (centres undefined)	13*	69*	-24	-1	4
CCOc1cc(S(=O)(=O)Nc2ccc(Cl)cn2)ccc1Cl	3	-1	-20	.	.
Cc1cccc(C)c1NS(=O)(=O)c1ccc(OCCNS(C)(=O)=O)cc1	2	-15	.	.	.
S=C(NCC1CCCO1)N1CCN(Cc2ccccc2)CC1 (centres undefined)	2	3	.	.	.
N#CCc1ccc(NS(=O)(=O)c2ccc(C3CCCCC3)cc2)cc1	11*	62*	-45	0	3
CCCCn1c(O)c(/C=C/C=C/C=Nc2ccccc2)sc1=S	13*	-1	.	.	6
COc1ccc2c(c1)C(=O)/C(=C/C=C/c1ccccc1)CC2	15*	37	-62	.	4
SMILES	RAM network inh	WT yeast gro inh	BB579 growth dn	Yeast lifespan up	RAM 5-FOA
O=C(CSCc1ccccc1)NNC(=S)Nc1cccc(Cl)c1Cl	5	27	-13	-6	.
O=C(CSc1ccc(F)cc1)Nc1ccc(Br)cc1	1	19	.	.	.
C=CCOC(=O)C1=C[C@@H](c2csc3ccccc23)C[C@@H](OCc2ccc(CO)cc2)O1	14*	39	.	.	3
COC(=O)c1c(Oc2nc(OC)cc(OC)n2)cccc1Oc1nc(OC)cc(OC)n1	1	-5	-21	13	.
O=C(Cn1cc(C(=O)c2ccco2)c2ccccc21)NC1CCCCC1	12*	2	.	.	3
C1CN(CC23CC4CC(CC(C4)C2)C3)CCO1	1	2	-45	.	.
